The nature of test [1]: Growth inhibition of human HCT116 cells after 48 hrs by MTT assay. As to conditions: HCT-116, 48 h. In kind it is functional, cell-based. In short, it runs like this:
(§1)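 In vitro cytotoxicity screen on human cell lines. Value reported as IC50, the concentration causing 50% inhibition of the cells.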

The nature of test [2]: Growth inhibition of human HuH7 cells after 48 hrs by MTT assay. In kind it is functional, cell-based. Particulars: Huh-7, 48 h. In short, it runs like this: as §1
A short description of test [3]: Growth inhibition of human SW620 cells after 48 hrs by MTT assay. In kind it is functional, cell-based. Particulars: SW-620, 48 h. The procedure, abridged:
as §1

A short description of test [4]: Growth inhibition of human HFL1 cells after 48 hrs by MTT assay. In kind it is cell-based. As to conditions: HFL1, 48 h. In short, it runs like this: as §1

pIC50: −log10 of the molar value.

Consider `COc1cc2ccc(=O)oc2cc1OC(=O)c1c(-c2ccccc2)n[nH]c1C`, for which the pIC50 in test [1], in test [2] and in test [3] was less than 4.60 each time.
As for `COc1cc2cc(NC(=O)c3c(C)noc3-c3ccc(Cl)cc3)c(=O)oc2cc1OCCN1CCOCC1`, the pIC50 in test [1], in test [2] and in test [3] was less than 4.60 in each case.
As for `COc1cc2ccc(=O)oc2cc1OC(=O)c1c(-c2ccc(Cl)cc2)n[nH]c1C`, the pIC50 in test [1] was 4.86; in test [2], 4.79; in test [3] it was 4.77; in test [4], 4.33.
Turning to `COc1cc2cc(NC(=O)c3c(C)noc3-c3ccccc3)c(=O)oc2cc1OCCN1CCOCC1`, the pIC50 in test [1] is 4.68; in test [2], less than 4.60; in test [3], less than 4.60.
For the compound `COc1cc2ccc(=O)oc2cc1OC(=O)c1c(C)noc1-c1ccccc1`, the pIC50 in test [1] is 4.64; in test [2], less than 4.60; in test [3] it was 4.63; in test [4] it was 4.16.
For `COc1cc2cc(NC(=O)c3c(C)noc3-c3ccccc3F)c(=O)oc2cc1OCCN1CCOCC1` the same measures were 4.81, 4.83, 4.86 and 4.16.
With `COc1cc2ccc(=O)oc2cc1OC(=O)c1c(-c2ccccc2F)n[nH]c1C`, the negative logarithm of the IC50 (pIC50) in test [1], in test [2] and in test [3] was less than 4.60 each time.
`COc1cc2ccc(=O)oc2cc1O` [SCOPOLETIN]: the negative-log IC50 (pIC50) in test [1], in test [2] and in test [3] was less than 4.60 each time.
With `COc1cc2ccc(=O)oc2cc1OC(=O)c1c(-c2ccc([N+](=O)[O-])cc2)n[nH]c1C`, the pIC50 in test [1], in test [2] and in test [3] was less than 4.60 throughout.
As to `COc1cc2cc(NC(=O)c3c(C)noc3-c3ccc([N+](=O)[O-])cc3)c(=O)oc2cc1OCCN1CCOCC1`, the pIC50 in test [1] was 4.99; in test [2], 4.92; in test [3], 4.98; in test [4], 4.13.
Regarding `CCN(CC)CCNC(=O)c1c(C)[nH]c(/C=C2\C(=O)Nc3ccc(F)cc32)c1C` [SUNITINIB], the pIC50 is 5.25 in test [1], 5.52 in test [2] and 5.20 in test [3].
As to `COc1cc2ccc(=O)oc2cc1OC(=O)c1c(C)noc1-c1ccc([N+](=O)[O-])cc1`, the pIC50 in test [1] is 5.04; in test [2], 5.06; in test [3] it was 5.01; in test [4], 4.04.
Regarding `COc1cc2ccc(=O)oc2cc1OC(=O)c1c(C)noc1-c1ccccc1F`, the pIC50 in test [1], in test [2] and in test [3] was less than 4.60 in each case.
As for `COc1cc2ccc(=O)oc2cc1OC(=O)c1c(C)noc1-c1ccc(Cl)cc1`, the negative logarithm of the IC50 (pIC50) in test [1] is 4.96; in test [2], 4.91; in test [3] it was 4.90; in test [4], 4.37.

(Values after ChEMBL document CHEMBL3872269, “Design, synthesis and cytotoxic activities of scopoletin-isoxazole and scopoletin-pyrazole hybrids” (Bioorg Med Chem Lett, 2017).)
